Source: paper PMC7422904 (Translational Vision Science & Technology, 2020)

How the values were obtained:
[1] = system: chicken chorioallantoic membranes; assay: Hen's egg test in chorioallantoic membrane
Procedure, shortened: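 Fertilized hen eggs incubated 10 days at 37 ± 1°C and 60 ± 1% relative humidity. Shell opened and inner membranes removed. Test compound (40, 80, 160, 320 µg) applied to the CAM and watched for 300 s. Controls: 0.9% NaCl (negative) and 0.1 M NaOH (positive); N = 10. Onset times of hemorrhage, lysis and coagulation were weighted 5, 7 and 9 in the OII equation.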

[2] = system: ocular hypertensive rat eyes; type: in vivo, Wistar rats; conditions: ocular hypertensive rats, single drop, Bimatoprost 8.8 µg/eye, N = 6
Procedure, shortened: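 Male Wistar rats (7–10 weeks) under i.p. ketamine/xylazine (90:10 mg/kg) plus topical 0.5% proxymetacaine. Right eye received 30 µL HA (10 mg/mL) intracamerally near the limbus, weekly for 3 weeks. Dosing (one 20 µL drop) began once IOP was raised. Groups: saline, test compound, bimatoprost, combination, normotensive saline; N = 6. IOP: TonoPen Vet on unsedated rats, mean of four readings.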

Compound	irritancy classification in words (HET-CAM) ([1]; PnPP-19 at all concentrations tested, NaOH at 0.1 M, 300 seconds)	OII ± SEM (ocular irritation index) ([1]; positive control 0.1 M, observed 300 seconds, N = 10)	ability to reduce IOP (in words) [2]
[Na+].[OH-] [0.1 M NaOH, sodium hydroxide]	severely irritating	20.11± 0.32	
CCNC(=O)CCC/C=C\C[C@@H]1[C@@H](/C=C/[C@@H](O)CCc2ccccc2)[C@H](O)C[C@@H]1O [Bimatoprost]			not able to reduce IOP
